# Peptide text beside a SMILES is read from it.
# Species: Cavia porcellus
# Assay: Relative narcotic agonistic activity was performed by inhibition of electrically evoked contractions compared with [Met5]-enkephalin (100%) in guinea pig ileum
# Format: functional
# Parameters: scale not given: the % may be the effect or the level left
# Method in brief: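 Isolated guinea pig ileum; inhibition of electrically evoked contractions as agonist read-out. Single pulses of 4-ms duration at 3 to 6 V; isometric contractions recorded. Potency expressed relative to [Met5]enkephalin taken as 100%.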
row,SMILES,Activity [%]
1,N[C@@H](Cc1ccc(O)cc1)C(=O)NCC(=O)NCC(=O)N[C@@H](Cc1c[nH]c2ccccc12)C(=O)N1CCC[C@H]1C(=O)O,1
2,CC(C)C[C@@H](C(=O)O)N(C)C(=O)[C@H](Cc1ccccc1)NC(=O)CNC(=O)CNC(=O)[C@@H](N)Cc1ccc(O)cc1,70
3,COc1ccc(C[C@H](N)C(=O)NCC(=O)NCC(=O)N[C@@H](Cc2c[nH]c3ccccc23)C(=O)N[C@@H](CCSC)C(=O)O)cc1,0.5
4,CSCC[C@H](NC(=O)[C@H](Cc1ccccc1)NC(=O)CNC(=O)CNC(=O)[C@@H](N)Cc1ccc(O)cc1)C(=O)O,100
5,COc1ccc(C[C@H](N)C(=O)NCC(=O)NCC(=O)N[C@@H](Cc2ccccc2)C(=O)N[C@@H](CCSC)C(=O)O)cc1,2
6,CC(C)C[C@H](NC(=O)[C@H](Cc1c[nH]c2ccccc12)NC(=O)CNC(=O)CNC(=O)[C@@H](N)Cc1ccc(O)cc1)C(=O)O,10
7,CC(C)C[C@@H](C(=O)O)N(C)C(=O)[C@H](Cc1c[nH]c2ccccc12)NC(=O)CNC(=O)CNC(=O)[C@@H](N)Cc1ccc(O)cc1,4
8,CSCC[C@H](NC(=O)[C@H](Cc1c[nH]c2ccccc12)NC(=O)CNC(=O)CNC(=O)[C@@H](N)Cc1ccc(O)cc1)C(=O)O (H-YGGWM-OH),27
9,CC(C)C[C@H](NC(=O)[C@H](Cc1ccccc1)NC(=O)CNC(=O)CNC(=O)[C@@H](N)Cc1ccc(O)cc1)C(=O)O [ENKEPHALIN],24
10,CSCC[C@H](NC(=O)[C@H](Cc1c[nH]c2ccccc12)N(C)C(=O)CNC(=O)CNC(=O)[C@@H](N)Cc1ccc(O)cc1)C(=O)O,39
11,N[C@@H](Cc1ccc(O)cc1)C(=O)NCC(=O)NCC(=O)N[C@@H](Cc1ccccc1)C(=O)N1CCC[C@H]1C(=O)O,1
